High-throughput results: PubChem BioAssay, several laboratories
LMPTP inh: blocks human LMPTP phosphatase; inhibition, % at 20 µM; 360,000 compounds, 0.22% hits; recombinant LMPTP-A, OMFP fluorogenic substrate, fluorescence intensity; AID 651560;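 active = compounds that cut the enzyme signal by at least half of the control window in the single-dose screen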;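 note: plate controls were DMSO wells with enzyme plus substrate for no effect and substrate without enzyme for full effect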
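Test system: LMPTP-A, protein tyrosine phosphatase of low molecular weight; Input: 0.625 nM enzyme; Incubation: 50 min dark incubation at room temperature; Signal: endpoint fluorescence intensity from OMFP dephosphorylation; Read-out basis: % inhibition versus control wells.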
STEP block: STEP (human) phosphatase inhibition; inhibition, % at 20 µM; recombinant STEP, OMFP fluorogenic substrate, fluorescence; 360,000 compounds, 0.25% hits; AID 588621;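 active = inhibition at 20 µM, scaled per plate between control wells, above about 37%, limit read from the data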;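 note: 0% = DMSO with enzyme and substrate and 100% = substrate only without enzyme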
Target sequence (P54829 whole entry, looked up): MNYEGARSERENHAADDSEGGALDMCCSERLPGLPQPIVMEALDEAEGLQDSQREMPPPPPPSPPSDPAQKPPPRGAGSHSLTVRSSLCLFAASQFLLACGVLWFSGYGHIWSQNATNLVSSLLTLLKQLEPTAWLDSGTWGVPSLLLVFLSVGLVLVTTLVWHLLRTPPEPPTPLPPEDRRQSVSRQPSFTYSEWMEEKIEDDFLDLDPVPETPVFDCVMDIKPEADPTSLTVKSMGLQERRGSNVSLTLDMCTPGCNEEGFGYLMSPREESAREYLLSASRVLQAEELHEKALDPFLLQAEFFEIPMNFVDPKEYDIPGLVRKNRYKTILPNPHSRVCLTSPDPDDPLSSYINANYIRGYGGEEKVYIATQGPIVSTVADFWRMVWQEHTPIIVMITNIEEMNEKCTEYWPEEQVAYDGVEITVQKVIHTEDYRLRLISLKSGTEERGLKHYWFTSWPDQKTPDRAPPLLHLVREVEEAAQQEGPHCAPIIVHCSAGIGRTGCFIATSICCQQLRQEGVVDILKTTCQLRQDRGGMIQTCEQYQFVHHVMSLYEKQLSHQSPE
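Assay system: isolated STEP enzyme. Buffer or medium: pH 6.0 Bis-Tris with DTT and Tween 20. Also added: fluorogenic phosphatase substrate OMFP at 25 µM final. Dosing: 20 µM, 1% DMSO. Timing: 20 min reaction, room temperature, in the dark. Measured by: fluorescence intensity, excitation 480 nm, emission 540 nm. Evaluation: normalized % inhibition.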
NadD block: NadD (S. aureus) enzyme inhibition | purified NadD enzyme, colorimetric absorbance read-out | inhibition, % at 20 µM | 360,000 compounds, 0.78% hits | AID 602399; in the data active = inhibition above about 26%
Scp-1 inhibitor: blocks human Scp-1 phosphatase activity. inhibition, % at 20 µM. Recombinant Scp1, phosphopeptide, malachite green phosphate absorbance. 340,000 compounds, 0.88% hits. Q9GZU7. AID 493091;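 active = inhibition above about 50% at 20 µM, limit read from the data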;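 note: plate controls were DMSO wells with enzyme for no effect and wells lacking enzyme for full effect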
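System: SCP-1 catalytic domain; Reagent: Phospho 17-mer peptide substrate; Doses: one concentration, 20 µM, with 1.0% DMSO; Incubation: 45 min room-temperature reaction, 5 min colour, 30 min stabiliser; Signal: Phosphate-binding colour reagent, absorbance read at 630 nm.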
rCAG RNA binder: molecules binding r(CAG) RNA repeats. r(CAG) RNA repeat, TO-PRO-1 dye displacement fluorescence. inhibition, % at 3 µM. 370,000 compounds, 1.3% hits;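 active = inhibition above the plate cutoff, the mean of all test compounds on that plate plus 3 SD, cut at about 35% in these data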;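 note: 0% = DMSO alone and 100% = 100 µM mitoxantrone as full dye displacement; higher means more dye released from RNA so lower well fluorescence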
rCAG binder conf: r(CAG) RNA repeat binding, confirmation; shares compounds with rCAG RNA binder; TO-PRO-1 dye displacement fluorescence; inhibition, % at 3 µM; 4,300 compounds, 70% hits; AID 652065;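 active = inhibition above a per-plate cutoff, the mean inhibition of sample wells plus 3 SD, cut at about 35% in these data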;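 note: loss of TO-PRO-1 fluorescence as compound displaces dye from 1x1 AA loop RNA; 0% = DMSO only wells and 100% = 100 µM mitoxantrone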
DNA CAG counter: disrupts DNA CAG TO-PRO-1 complex, flagging rCAG hits; d(CAG) DNA oligo TO-PRO-1 dye displacement, fluorescence; inhibition, % at 3 µM; shares compounds with rCAG RNA binder; 4,300 compounds, 94% hits;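 active = inhibition above its plate's cutoff, the mean test-well inhibition plus 3 SD, cut at about 4.8% in these data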;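 note: 0% = DNA dye mix with DMSO and 100% = 100 µM mitoxantrone; hits displace the dye from DNA and so lower well fluorescence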
DNA CAG DR: disrupts DNA CAG TO-PRO-1 complex in dose response; shares compounds with rCAG RNA binder; DNA CAG/GTC duplex TO-PRO-1 dye displacement fluorescence; IC50, µM; 250 compounds, 20% hits; in the data active = IC50 below about 10 µM
An asterisk follows results filed as active. An excerpt weighted towards active compounds, which were near 2.6% of everything screened.

Results for CSc1nnc(-c2ccccc2N=Cc2c(C)[nH]n(-c3ccc4ccccc4c3)c2=O)c(=O)[nH]1 ?
LMPTP inh: 4; STEP block: 6; NadD block: 29; Scp-1 inhibitor: -7; rCAG RNA binder: 68*; rCAG binder conf: 71*; DNA CAG counter: 32*; DNA CAG DR: 9.2*

How did O=C(CC1C[C@H](C(=O)N2CCCCC2)[C@@]2(CCc3ccccc3)c3[nH]c4ccccc4c3CCN2C1=O)NCCC1=CCCCC1 (some centres undefined) do in these assays?
LMPTP inh: 2; STEP block: 11; NadD block: 18; Scp-1 inhibitor: 4; rCAG RNA binder: 5

What do the screens show for `Cc1noc(NS(=O)(=O)c2ccc(NC(=O)CSc3nc4ccccc4s3)cc2)c1C`?
LMPTP inh: -1; STEP block: 13; NadD block: 3; Scp-1 inhibitor: -13; rCAG RNA binder: 70*; rCAG binder conf: 61*; DNA CAG counter: 25*

How did O=C(N/N=C/c1ccc([N+](=O)[O-])o1)c1ccccc1NS(=O)(=O)c1cccs1 do in these assays?
LMPTP inh: 1; STEP block: 0; NadD block: 4; Scp-1 inhibitor: 9; rCAG RNA binder: 45*; rCAG binder conf: 41*; DNA CAG counter: 15*

Results for O=C(Nc1ccc(S(=O)(=O)N2CCOCC2)cc1)c1cc(-c2cc(Cl)ccc2O)n[nH]1 ?
LMPTP inh: 7; STEP block: -3; NadD block: 18; Scp-1 inhibitor: -14; rCAG RNA binder: 46*; rCAG binder conf: 50*; DNA CAG counter: 21*

What do the screens show for `Oc1ccc(/C=N/n2c(-c3ccco3)csc2=Nc2cccnc2)c(O)c1`?
LMPTP inh: -1; STEP block: -2; NadD block: 12; Scp-1 inhibitor: -11; rCAG RNA binder: 18

How did Cc1ccc(S(=O)(=O)Nn2c(O)c(C=C3N=c4ccccc4=N3)sc2=S)cc1 do in these assays?
LMPTP inh: 0; STEP block: -2; NadD block: 7; Scp-1 inhibitor: -1; rCAG RNA binder: 94*; rCAG binder conf: 88*; DNA CAG counter: 60*

How did C[C@@H]1OC(c2ccccc2)N(C)[C@H]2C[C@H]3c4[nH]c5cccc(-c6ccccc6)c5c4CCN3C[C@@H]12 (some centres undefined) do in these assays?
rCAG RNA binder: 9

How did CCn1cc(C(=O)O)c(=O)c2cc(F)c(N3CCN(C)CC3)cc21 do in these assays?
LMPTP inh: -2; STEP block: -1; NadD block: 2; Scp-1 inhibitor: -1; rCAG RNA binder: -1

Results for Cc1ccc(C2(COC(=O)C(C)C)CO2)c(OC(=O)C(C)C)c1 (centres undefined) ?
LMPTP inh: 1; STEP block: -5; NadD block: -1; Scp-1 inhibitor: 4; rCAG RNA binder: 1

What do the screens show for `CCCCNC(=O)c1onc(CSc2cccc(Cl)c2)c1C(=O)O`?
LMPTP inh: -1; STEP block: 5; NadD block: -9; Scp-1 inhibitor: -7; rCAG RNA binder: 33

How did CC(C)(C)C(=O)Nc1sc(-c2ccccc2)cc1C(=O)O do in these assays?
LMPTP inh: -2; STEP block: 2; NadD block: -4; Scp-1 inhibitor: -12; rCAG RNA binder: 18

How did Cc1occc1-c1nnc(SCC(=O)Nc2ccc3ncccc3c2)n1-c1ccccc1 do in these assays?
rCAG RNA binder: 5

What do the screens show for `COc1ccc(-c2ccc3[nH]c4c(c3c2)CCN2C(=O)[C@@H]([C@H](C)O)[C@@H](N(C)C(=O)Nc3ccc(F)cc3)C[C@@H]42)cc1`?
LMPTP inh: 2; STEP block: 0; NadD block: -3; rCAG RNA binder: 18

How did Cc1ccc(/C=N/NC(=O)c2ccc(NC(=O)c3ccc(Cl)cc3)cc2)o1 do in these assays?
LMPTP inh: 41; STEP block: 3; NadD block: 7; Scp-1 inhibitor: 3; rCAG RNA binder: 3

Results for O=C(Nc1cc(Cl)ccc1F)C1CCCN1S(=O)(=O)c1cccc2cccnc12 (centres undefined) ?
rCAG RNA binder: 1

Results for O=C1/C(=C/C=C/c2ccco2)SC(=S)N1c1ccc(O)cc1 ?
LMPTP inh: 58*; STEP block: 16; NadD block: 25; Scp-1 inhibitor: 59*; rCAG RNA binder: 74*; rCAG binder conf: 77*; DNA CAG counter: 46*
